TROY signal inh: inhibitors of TROY-dependent NF-kB signaling; Q293 LMP1-TROYcd NF-kB luciferase reporter, 4 h; inhibition, % at 10 µM; 360,000 tested, 0.98% active; AID 1347056;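 active means compounds whose plate-normalised and pattern-corrected inhibition of the luciferase reporter signal at the single screening dose is 50% or more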
TWEAK Fn14 block: blocks TWEAK-Fn14 interaction in a reporter cell assay; TWEAK-stimulated Fn14 reporter cells, luciferase luminescence, 8 h; inhibition, % at 10 µM; 360,000 tested, 2% active; AID 1159606; in the data active means inhibition above about 50%
LGR2 inh: blocks bursicon-induced cAMP signaling via Drosophila LGR2 | HEK293 LGR2, CRE-luciferase, bursicon-stimulated, 4 h | inhibition, % at 9.99 µM | 380,000 tested, 0.35% active;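 active means drop in luminescence signal, shown as inhibition above about 50% in the replicate tests, limit read from the data, passing the limit was not always enough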;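 further: agonist challenge used bursicon conditioned medium at about half maximal strength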
CaV13 FRET inh: Disruptors of the CACNA1D IQ motif to Ca2+-dependent inactivation inhibitor domain association, primary screening, Förster resonance energy transfer in intact living …. HEK cells, CFP/YFP FRET ICDI-IQ, plate reader, 10 min; percent FRET-ratio fall versus neutral wells. 340,000 tested, 0.098% active. AID 743397. inhibition, % at 12.3 µM;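 active means mean replicate inhibition of at least 30% and at least 1% of replicates passing that level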;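 further: 0% = median of the neutral control wells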
XiGFP reactiv: reactivates the inactive X chromosome in mouse fibroblasts; XiGFP mouse fibroblasts, % GFP-positive cells imaging, 3 d; cells co-treated with 5-aza-dC sensitizer; scaled so ellipticine positive control = 100%; activation, % at 7.58 µM; 360,000 tested, 0.055% active; AID 743238;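 active means mean normalized replicate activation at least 10% and every replicate at or above 10%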;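 further: 0% = median of on-plate neutral control wells and 100% = ellipticine 6 µM median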
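System: 68-5-11 XiGFP fibroblast line | Buffer or medium: DMEM containing 5-aza-dC | Compound: Single point | Times: Compounds 3 days, fix/stain 15 min at room temperature | Benchmarks: Positive control ellipticine, 6 µM final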
* hit, by the source's call. Sampled rows, rich in hits. Any-hit rate of the full collection: about 2%.

Results for CC(C)(C)c1ccc(NC(=O)COc2ccc(-n3ccnc3)cc2)cc1 ?
TROY signal inh: 75*; TWEAK Fn14 block: 93*

Results for COc1cc(NCCCCCCCN)c2ncccc2c1 ?
TROY signal inh: -7; TWEAK Fn14 block: 97*

Results for O=C(Nc1ccccc1)C1=C[C@@H](c2ccccc2)C[C@@H](OCc2ccc(CO)cc2)O1 ?
TROY signal inh: -48; TWEAK Fn14 block: -86; LGR2 inh: -95; CaV13 FRET inh: -10; XiGFP reactiv: 0

Results for CCC(C)(C)c1ccc(Oc2ccc(N)cc2)cc1 ?
TROY signal inh: 89*; TWEAK Fn14 block: 101*; CaV13 FRET inh: -6; XiGFP reactiv: 0

What do the screens show for `CCNc1nc(NCC)nc(OCCOC(=O)COc2ccc(Cl)cc2Cl)n1`?
TWEAK Fn14 block: 86*; CaV13 FRET inh: -7

What do the screens show for `CC(C)N1C(=O)/C(=C\c2nc3ccccc3c(=O)n2-c2ccccc2)c2ccccc21`?
TROY signal inh: -8; TWEAK Fn14 block: 54*; LGR2 inh: inconclusive; CaV13 FRET inh: -3; XiGFP reactiv: 0

How did Cc1ccc(S(=O)(=O)N(C)C[C@@H]2Oc3ccc(NC(=O)Nc4ccccc4)cc3CC(=O)N([C@@H](C)CO)C[C@@H]2C)cc1 do in these assays?
LGR2 inh: 32; XiGFP reactiv: 0

How did Cc1nn(Cc2ccc(F)cc2)c2sc(C(=O)Nc3ccccc3N3CCOCC3)cc12 do in these assays?
TROY signal inh: 10; TWEAK Fn14 block: 13; CaV13 FRET inh: -3; XiGFP reactiv: 0

Results for Cc1cccc(CS(=O)(=O)c2ncc(Cl)c(C(=O)Nc3c(C)cccc3C)n2)c1 ?
TROY signal inh: 67*; TWEAK Fn14 block: 90*; LGR2 inh: 17; CaV13 FRET inh: -3; XiGFP reactiv: 2

What do the screens show for `C[C@H]1CN([C@@H](C)CO)C(=O)CCCn2nncc2CO[C@H]1CN(C)Cc1ccc2c(c1)OCCN2C`?
LGR2 inh: -16; XiGFP reactiv: 0

Results for O=c1cc(-c2ccccc2Cl)oc2c(NS(=O)(=O)c3cc(Cl)cc(Cl)c3O)ccc(O)c12 ?
TROY signal inh: 68*; TWEAK Fn14 block: 65*

How did CC(=O)N(C)C[C@H]1Oc2ncc(-c3cccnc3)cc2C(=O)N([C@H](C)CO)C[C@H]1C do in these assays?
LGR2 inh: 0; XiGFP reactiv: 0

Results for Cc1cc(/C=C(\C#N)C(=O)Nc2ccc(Cl)cc2)c(C)n1-c1ccc(N2CCOCC2)c([N+](=O)[O-])c1 ?
TROY signal inh: 3; TWEAK Fn14 block: 42; LGR2 inh: 39; CaV13 FRET inh: -3; XiGFP reactiv: 0

Results for Cc1ccccc1CN(C)C1CCN(C)CC1 ?
TROY signal inh: 22; TWEAK Fn14 block: 110*; LGR2 inh: 5; CaV13 FRET inh: -1; XiGFP reactiv: 0

What do the screens show for `CC=Cc1ccc2n(c1=O)C[C@H]1[C@H](CO)[C@@H](C(=O)NCCCN(C)C)[C@@H]2N1C(=O)c1ccccc1` (mixture of isomers)?
LGR2 inh: -2; XiGFP reactiv: 0

What do the screens show for `CCOc1ccc2nc(NCCCNC(=O)c3cc(OC)c(OC)c(OC)c3)c(C#N)cc2c1`?
TROY signal inh: 7; TWEAK Fn14 block: -10; LGR2 inh: 0; CaV13 FRET inh: active; XiGFP reactiv: 0

How did COC(=O)c1ccc2nc(-c3ccc(OC)c(OC)c3)c(Cc3ccc(OC)cc3C)n2c1 do in these assays?
TROY signal inh: 6; TWEAK Fn14 block: -13; LGR2 inh: -4; CaV13 FRET inh: -7

What do the screens show for `Cc1nccc(-c2sc(-c3cccs3)nc2C)n1`?
TROY signal inh: 59*; TWEAK Fn14 block: -10; LGR2 inh: -48; CaV13 FRET inh: -5; XiGFP reactiv: 0

Results for O=c1oc(Nc2ccc(F)cc2)nc2ccccc12 ?
TROY signal inh: 6; TWEAK Fn14 block: 58*; LGR2 inh: 24; CaV13 FRET inh: -5

What do the screens show for `O=C(O/N=C\c1ccc(N2CCCCC2)c([N+](=O)[O-])c1)c1c(F)cccc1F`?
TWEAK Fn14 block: 78*; CaV13 FRET inh: -5

How did Cc1ccc2c(c1)/C(=C/c1ccccc1)C(=O)N2 do in these assays?
TROY signal inh: 13; TWEAK Fn14 block: 50; LGR2 inh: -10; CaV13 FRET inh: -4; XiGFP reactiv: 0

Results for Cc1ccccc1Oc1nc2ccccn2c(=O)c1/C=C(\C#N)C(=O)Nc1c(C)n(C)n(-c2ccccc2)c1=O ?
TROY signal inh: 19; TWEAK Fn14 block: -1; LGR2 inh: -5; CaV13 FRET inh: -6; XiGFP reactiv: 0

How did CCN1CCN(c2ncnc3scc(-c4ccc(OC)cc4)c23)CC1 do in these assays?
TROY signal inh: 10; TWEAK Fn14 block: 91*; LGR2 inh: -11; CaV13 FRET inh: -3; XiGFP reactiv: 0

What do the screens show for `Cc1ccccc1/C=C/C12NC(=O)CN1c1ccccc1C2(C)C` (configuration not stated)?
TROY signal inh: 29; TWEAK Fn14 block: 56*; LGR2 inh: -15; CaV13 FRET inh: -5; XiGFP reactiv: 0

Results for N#C/C(=C\c1ccc(C#N)cc1)C(=O)c1ccccc1 ?
TROY signal inh: -10; TWEAK Fn14 block: 6; LGR2 inh: -5; CaV13 FRET inh: -19; XiGFP reactiv: 0

Results for C=CCN1C(=O)NC(c2ccc(OC)cc2)(C(F)(F)F)S/C1=C(\C#N)c1nnc(N2CCOCC2)n1-c1ccccc1 (configuration not stated) ?
TROY signal inh: -7; TWEAK Fn14 block: 50*; LGR2 inh: 12; CaV13 FRET inh: -5; XiGFP reactiv: 0

What do the screens show for `N#Cc1nc(COc2ccccc2)oc1N1CCN(Cc2ccccc2)CC1`?
TROY signal inh: 5; TWEAK Fn14 block: -20; CaV13 FRET inh: -5

Results for COc1ccc2nc(NC(=O)c3ccc(NC(=O)C4CCCO4)cc3)sc2c1 (configuration not stated) ?
TROY signal inh: 9; TWEAK Fn14 block: 8; LGR2 inh: 1; CaV13 FRET inh: -6; XiGFP reactiv: 0

How did Cc1ccc(/C=N/Nc2cccc(C(=O)O)c2)s1 do in these assays?
TROY signal inh: -25; TWEAK Fn14 block: -18; LGR2 inh: 58*; CaV13 FRET inh: -5; XiGFP reactiv: 0

Results for CN(C)C(=O)c1ccc(-c2ccc(C3[C@@H]4CN(C(=O)C5CCCCC5)C[C@H]3N4)cc2)cc1 (some centres not stated) ?
LGR2 inh: 6; XiGFP reactiv: 0

Results for Cc1ccc(C)c(C(=O)Cn2ncc(Cl)c(Cl)c2=O)c1 ?
TROY signal inh: 3; TWEAK Fn14 block: 68*; LGR2 inh: -4; CaV13 FRET inh: 1

Assay outcomes deposited in PubChem by several laboratories.
